A selection: hits, their analogues and other compounds. The true share with any hit is near 3.4%.
E-sel inducer = induces E-selectin expression in human endothelial cells; actives 0.37% (n = 260,000); AID 686992; HUVEC E-selectin immunofluorescence imaging; normalized: neutral wells 0, TNF-alpha wells 100; P16581; activation, % at 7.58 µM;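 active means mean E-selectin-positive cell signal at least 10% of the positive control, reached in at least 60% of replicates, without over 20% cell loss; inconclusive means no rule given, readout overlaps actives, possibly toxicity-flagged; inactive means the rest, including those meeting only one limit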
Target sequence (P16581 whole entry, looked up): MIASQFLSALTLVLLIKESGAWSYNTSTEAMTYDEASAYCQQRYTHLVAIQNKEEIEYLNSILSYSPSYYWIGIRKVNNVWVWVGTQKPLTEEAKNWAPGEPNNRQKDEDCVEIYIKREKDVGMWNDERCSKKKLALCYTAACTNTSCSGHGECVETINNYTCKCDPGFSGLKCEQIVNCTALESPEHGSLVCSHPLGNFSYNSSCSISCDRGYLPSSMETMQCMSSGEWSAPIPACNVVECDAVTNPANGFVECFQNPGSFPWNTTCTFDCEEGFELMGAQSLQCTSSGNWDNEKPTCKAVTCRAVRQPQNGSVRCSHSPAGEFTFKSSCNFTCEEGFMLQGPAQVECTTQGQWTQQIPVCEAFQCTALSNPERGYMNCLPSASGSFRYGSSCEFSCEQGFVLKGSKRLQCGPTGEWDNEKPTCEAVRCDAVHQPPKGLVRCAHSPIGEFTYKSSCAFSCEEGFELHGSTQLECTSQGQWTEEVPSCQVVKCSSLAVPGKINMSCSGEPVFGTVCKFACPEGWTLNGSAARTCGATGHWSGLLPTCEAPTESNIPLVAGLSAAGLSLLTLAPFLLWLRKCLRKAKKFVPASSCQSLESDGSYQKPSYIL
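Test system: HUVEC; input: 3,000 HUVEC/well; measured by: immunofluorescence imaging; read-out: % PE-positive cells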
SIRT5 inh = blocks human SIRT5 desuccinylation of peptide. inhibition, % at 15 µM. Purified SirT5, succinyl-peptide AMC, trypsin-coupled fluorescence. actives 1.1% (n = 330,000). Q9NXA8; in the data active means inhibition above about 15%; inconclusive means no clear call, values can overlap the other calls
Ecoli rRNA inh = inhibitors of bacterial rRNA selective over humanized ribosomes | GFP signal change (wild-type ribosome), % (concentration not given with the values) | E. coli WT GFP vs humanized-ribosome RFP mutants, fluorescence, 24 h; active compounds read low; DMSO median 0, no signal -100 | actives 1.6% (n = 350,000) | AID 720706;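 active means significant combined selectivity score with lowered wild-type GFP, culture density cut under 30%, mutant RFP and density less affected; inactive means any of these conditions unmet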
MLL AF4-AF9 inh = inhibitors of human MLL-AF4/AF9 interaction; P42568; AlphaScreen, biotin-AF4 peptide binding to FLAG-AF9; inhibition, % at 10 µM; actives 0.47% (n = 350,000);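 active means every replicate reaching a set inhibition limit, whatever the replicate mean, cut at about 25% in these data; inconclusive means mean inhibition reaches that limit but some replicates miss it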
ERAP1 HTS inh = blocks human ERAP1 aminopeptidase activity | Q9NZ08 | recombinant ERAP1, Leu-AMC fluorescence, 60 min | inhibition, % at 10.7 µM | actives 0.15% (n = 340,000) | AID 652197;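 active means mean replicate inhibition of at least 30%, or all replicates individually reaching that 30% level; inactive means mean below 30% and not every replicate reaching it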
S100A4 MyoIIA = inhibitors of human S100A4 binding to myosin IIA peptide; S100A4/TAMRA-MyoIIA peptide fluorescence polarization; inhibition, % at 10.7 µM; actives 0.14% (n = 360,000); AID 652163;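 active means mean inhibition of at least 70% across replicates, with every replicate also reaching that level; inconclusive means mean inhibition reaches 70% but some replicates fall short; inactive means mean inhibition below 70%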
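incubation = readout 5 min after mixing, signal stable up to 60 min | system = S100A4 monomer protein | buffer or medium = HEPES pH 7.2 with CaCl2, KCl, NaCl, DTT, Triton | benchmarks = neutral control DMSO, positive control TFP | also added = fluorescent myosin IIA peptide, 5 nM | compound dosing = one concentration per compound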
A number is an active result; . = inactive; ? = inconclusive; / = no result given.

SMILES | E-sel inducer | SIRT5 inh | Ecoli rRNA inh | MLL AF4-AF9 inh | ERAP1 HTS inh | S100A4 MyoIIA
C[C@H]1CN([C@@H](C)CO)C(=O)c2cc(NC(=O)C3CC3)ccc2O[C@@H]1CN(C)S(=O)(=O)c1ccc(Cl)cc1 | . | . | . | . | . | .
C[C@@H]1CN([C@H](C)CO)C(=O)c2cc(N(C)C)ccc2O[C@@H]1CN(C)Cc1ccc(-c2ccccc2)cc1 | / | . | . | 47 | . | .
CCNC(=S)N/N=C/c1cn(Cc2ccc(F)cc2)c2ccccc12 | . | . | / | . | . | .
O=S(=O)(c1ccc(F)cc1)N1CCCCN2[C@H](C1)[C@H](c1ccc(C#CC3CCCC3)cc1)[C@@H]2CO | / | 17.5 | / | . | . | .
CC(=O)N1c2c(cc(Br)cc2S(=O)(=O)N2CCN(c3ccccc3F)CC2)CC1C (centres undefined) | . | . | . | . | . | .
CC(C)Cc1ccc(CN2CC[C@@H](NS(=O)(=O)c3ccccc3)C2)cc1 | / | -2.2 | / | . | . | .
COc1ccc(S(=O)(=O)Nc2ccc3c(c2)C(=O)N([C@@H](C)CO)C[C@H](C)[C@H](CN(C)S(=O)(=O)c2ccc(Cl)cc2)O3)cc1 | 59 | / | . | / | / | /
O=S(=O)(c1ccccc1)N1CCCCN2[C@H](CO)[C@@H](c3ccc(-c4ccccc4F)cc3)[C@@H]2C1 | / | / | . | / | / | /
COCC(=O)N(C)C[C@@H]1Oc2ncc(-c3ccc(F)cc3)cc2C(=O)N([C@H](C)CO)C[C@H]1C | . | . | . | . | . | .
O=C(N/N=C/c1cc(Br)c(O)c(Br)c1O)c1ccc2c(c1)OCCO2 | . | . | -19 | . | . | .
COc1ccc(NC(=O)N(C)C[C@H]2Oc3ccc(N(C)C)cc3C(=O)N([C@@H](C)CO)C[C@@H]2C)cc1 | . | . | . | . | . | 103.4
COc1ccc(N2CCN(CC(=O)Nc3ccccc3C(=O)NCc3ccccc3)CC2)cc1 | / | . | -29 | . | . | .
CC1=C(C(=O)OCc2ccccc2)C(c2ccccc2Br)NC(=O)N1 (centres undefined) | / | . | -34.4 | . | . | .
Cc1ccc(C2(c3noc(CN(C)Cc4ccccn4)n3)CCCC2)cc1 | / | . | . | . | . | .
CCn1c2c(c(=N)c3c1CCC3)CCC2 | / | . | . | . | . | .
COc1ccc(C[C@H]2CN3C(=NC[C@@H]3Cc3ccc(O)cc3)N2C[C@H](C)NC(=O)CCC2CCCCC2)cc1 | . | 31 | . | . | . | .
O=c1c2ccccc2nc(/C=C/c2cccnc2)n1CCc1ccccc1 | . | . | . | . | . | .
CNC[C@H]1Oc2ccc(NS(=O)(=O)c3ccc(C)cc3)cc2C(=O)N([C@@H](C)CO)C[C@H]1C | . | . | . | . | . | .
CNC[C@@H]1Oc2ccc(NC(=O)C3CCCCC3)cc2CC(=O)N([C@H](C)CO)C[C@@H]1C | . | . | . | . | . | .
CO[C@H]1CN(C)C(=O)c2cc(NS(C)(=O)=O)ccc2OC[C@@H](C)N(Cc2cccnc2)C[C@@H]1C | . | / | . | / | / | /
CC1Cc2ccccc2N1S(=O)(=O)c1cccc(C(=O)N2CC(=O)Nc3ccccc32)c1 (centres undefined) | . | . | -37.3 | . | / | .
O=C(CSc1cccc2cccnc12)N/N=C/c1ccc(O)cc1 | / | . | -14 | . | . | .
O=C1CN(S(=O)(=O)Cc2ccccc2)C[C@@H]2[C@@H](c3ccc(C#Cc4cccnc4)cc3)[C@@H](CO)N12 | . | . | . | . | . | .
Cc1ccc(S(=O)(=O)N(C)C[C@H]2OCc3ccccc3-c3c(n(C)c4ccccc34)C(=O)N([C@H](C)CO)C[C@H]2C)cc1 | . | 20 | . | . | . | .
O=C1CNC(=O)/C1=C\c1ccc(O)cc1 | . | . | . | . | . | .
C#CCOCCOCCOCCNc1nc(N2CCN(C(=O)[C@H](CC(N)=O)n3cc([C@@H](N)CC(N)=O)nn3)CC2)nc(N2CCN(C(=O)[C@H](CC(N)=O)n3cc([C@@H](N)CC(N)=O)nn3)CC2)n1 | . | / | . | / | . | .
